Reference: ChEMBL document CHEMBL3872212, “Synthesis, antimicrobial activity and advances in structure-activity relationships (SARs) of novel tri-substituted thiazole derivatives” (2016)
Converted amounts (≈) assume the structure as drawn.

How the values were obtained:
Type in all cases: functional
Bacillus spizizenii [1] = experiment: Antibacterial activity against Bacillus subtilis ATCC 6633 at 200 ug/mL measured after 24 hrs by filter paper disc method; settings: ATCC 6633, 24 h, read-out: DIZ
Staphylococcus aureus [2] = experiment: Antibacterial activity against Staphylococcus aureus ATCC 19433 at 200 ug/mL measured after 24 hrs by filter paper disc method; settings: ATCC 19433, 24 h, read-out: DIZ
Escherichia coli [3] = experiment: Antibacterial activity against Escherichia coli ATCC 8739 at 200 ug/mL measured after 24 hrs by filter paper disc method; settings: ATCC 8739, 24 h, read-out: DIZ
Proteus vulgaris [4] = experiment: Antibacterial activity against Proteus vulgaris […] at 200 ug/mL measured after 24 hrs by filter paper disc method; settings: read-out: DIZ
Aspergillus niger [5] = experiment: Antifungal activity against Aspergillus niger MTCC 1881 at 200 ug/mL incubated at 4 degC for 24 hrs followed by subsequent incubation at 37.5 degC for 3 days by poisoned food method; settings: read-out: DIZ
Aspergillus flavus [6] = experiment: Antifungal activity against Aspergillus flavus MTCC 1884 at 200 ug/mL incubated at 4 degC for 24 hrs followed by subsequent incubation at 37.5 degC for 3 days by poisoned food method; settings: read-out: DIZ
Staphylococcus aureus [7] = experiment: Antibacterial activity against Staphylococcus aureus ATCC 19433 measured after 24 hrs by broth dilution method
Summary of the method: (§1)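 MIC is the lowest concentration that arrests growth of the organism.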

Escherichia coli [8] = experiment: Antibacterial activity against Escherichia coli ATCC 8739 measured after 24 hrs by broth dilution method; summary of the method: as §1
Proteus vulgaris [9] = experiment: Antibacterial activity against Proteus vulgaris […] measured after 24 hrs by broth dilution method; summary of the method: as §1
Aspergillus niger [10] = experiment: Antifungal activity against Aspergillus niger MTCC 1881 measured after 2 days by broth dilution method; summary of the method: as §1
Aspergillus flavus [11] = experiment: Antifungal activity against Aspergillus flavus MTCC 1884 measured after 2 days by broth dilution method; summary of the method: as §1
Bacillus spizizenii [12] = experiment: Bactericidal activity against Bacillus subtilis ATCC 6633 measured after 24 hrs by broth dilution method
Summary of the method: (§2)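 MBC/MFC is found by further steps carried out once the MIC has been determined.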

Staphylococcus aureus [13] = experiment: Bactericidal activity against Staphylococcus aureus ATCC 19433 measured after 24 hrs by broth dilution method; summary of the method: as §2
Escherichia coli [14] = experiment: Bactericidal activity against Escherichia coli ATCC 8739 measured after 24 hrs by broth dilution method; summary of the method: as §2
Proteus vulgaris [15] = experiment: Bactericidal activity against Proteus vulgaris […] measured after 24 hrs by broth dilution method; summary of the method: as §2
Aspergillus niger [16] = experiment: Fungicidal activity against Aspergillus niger MTCC 1881 measured after 2 days by broth dilution method; summary of the method: as §2
Aspergillus flavus [17] = experiment: Fungicidal activity against Aspergillus flavus MTCC 1884 measured after 2 days by broth dilution method; summary of the method: as §2
Bacillus spizizenii [18] = experiment: Antibacterial activity against Bacillus subtilis ATCC 6633 measured after 24 hrs by broth dilution method; summary of the method: as §1
Escherichia coli [19] = experiment: Ratio of MBC to MIC for Escherichia coli ATCC 8739
Aspergillus flavus [20] = experiment: Ratio of MFC to MIC for Aspergillus flavus MTCC 1884
Staphylococcus aureus [21] = experiment: Ratio of MBC to MIC for Staphylococcus aureus ATCC 19433
Proteus vulgaris [22] = experiment: Ratio of MBC to MIC for Proteus vulgaris […]
Bacillus spizizenii [23] = experiment: Ratio of MBC to MIC for Bacillus subtilis ATCC 6633
Aspergillus niger [24] = experiment: Ratio of MFC to MIC for Aspergillus niger MTCC 1881

Row | SMILES | zone of inhibition at 200 µg/mL (Bacillus spizizenii [1]) [mm] | zone of inhibition at 200 µg/mL (Staphylococcus aureus [2]) [mm] | zone of inhibition at 200 µg/mL (Escherichia coli [3]) [mm] | zone of inhibition at 200 µg/mL (Proteus vulgaris [4]) [mm] | zone of inhibition at 200 µg/mL (Aspergillus niger [5]) [mm] | zone of inhibition at 200 µg/mL (Aspergillus flavus [6]) [mm] | MIC (Staphylococcus aureus [7]) [µg] | MIC (Escherichia coli [8]) [µg] | MIC (Proteus vulgaris [9]) [µg] | MIC (Aspergillus niger [10]) [µg] | MIC (Aspergillus flavus [11]) [µg/mL] | MBC (Bacillus spizizenii [12]) [µg] | MBC (Staphylococcus aureus [13]) [µg] | MBC (Escherichia coli [14]) [µg] | MBC (Proteus vulgaris [15]) [µg] | MFC (Aspergillus niger [16]) [µg] | MFC (Aspergillus flavus [17]) [µg] | MIC (Bacillus spizizenii [18]) [µg/mL] | Ratio (Escherichia coli [19]) | Ratio (Aspergillus flavus [20]) | also measured
1 | Cc1ccc(-c2ccc(-c3nc(C)sc3C)cc2)cc1 | 21.1 | 23.1 | 24.2 | 19.5 | 19.7 | 21.3 | 100 | 12.5 | 50 | 25 | 25 (≈ 89.5 µM) | 100 | >200 | 100 | 100 | >200 | 100 | – | – | – | –
2 | COc1ccc(-c2ccc(-c3nc(C)sc3C)cc2)cc1 | 22.1 | 25.5 | 27.1 | 21.6 | 23.4 | 24.9 | 50 | 12.5 | 25 | 12.5 | 25 (≈ 84.6 µM) | 100 | >200 | 25 | 100 | 100 | 50 | 6.25 (≈ 21.2 µM) | 2 | 2 | –
3 | COc1cccc(-c2ccc(-c3nc(C)sc3C)cc2)c1 | 15.2 | 17.5 | 19.2 | 18.8 | 6.32 | 9.11 | – | – | – | – | – | – | – | – | – | – | – | – | – | – | –
4 | COc1ccc(-c2ccc(-c3nc(C)sc3C)cc2)cc1OC | 22 | 24.1 | 25.6 | 20.9 | 22.5 | 24.2 | 25 | 50 | 25 | 25 | – | 100 | 50 | 200 | 100 | 100 | 200 | 12.5 (≈ 38.4 µM) | – | – | Ratio (Staphylococcus aureus [21]): 2; Ratio (Proteus vulgaris [22]): 2
5 | Cc1nc(-c2ccc(-c3ccc(C(F)(F)F)cc3)cc2)c(C)s1 | 5.37 | 7.86 | 8.7 | 6.91 | – | – | – | – | – | – | – | – | – | – | – | – | – | – | – | – | –
6 | Cc1nc(-c2ccc(-c3ccc(I)cc3)cc2)c(C)s1 | 12.1 | 14.8 | 16.2 | 15.1 | 8 | 9.57 | – | – | – | – | – | – | – | – | – | – | – | – | – | – | –
7 | Cc1nc(-c2ccc(-c3cccc(C=O)c3)cc2)c(C)s1 | 6.65 | 8.02 | 9.56 | 7.39 | 3.92 | 6.29 | – | – | – | – | – | – | – | – | – | – | – | – | – | – | –
8 | Cc1nc(-c2ccc(-c3ccc(CO)cc3)cc2)c(C)s1 | 20 | 21.6 | 23.8 | 17.6 | 14.5 | 17.1 | 12.5 | 25 | 100 | 25 | 25 (≈ 84.6 µM) | 100 | >200 | 100 | >200 | 200 | 100 | – | >2 | >2 | Ratio (Bacillus spizizenii [23]): >2; Ratio (Staphylococcus aureus [21]): >2; Ratio (Proteus vulgaris [22]): >2; Ratio (Aspergillus niger [24]): >2
9 | Cc1nc(-c2ccc(-c3ccc(F)c(C)c3)cc2)c(C)s1 | 14.6 | 16.4 | 18.1 | 15.2 | – | 5.63 | – | – | – | – | – | – | – | – | – | – | – | – | – | – | –
10 | Cc1cc(C)c(-c2ccc(-c3nc(C)sc3C)cc2)c(C)c1 | 24.6 | 26.1 | 28 | 22.1 | 25.2 | 27.8 | 25 | 6.25 | 12.5 | 6.25 | 12.5 (≈ 40.7 µM) | 50 | 100 | 12.5 | 50 | 100 | 25 | 6.25 (≈ 20.3 µM) | 2 | 2 | –
11 | Cc1nc(-c2ccc(-c3ccc(O)cc3)cc2)c(C)s1 | 17.7 | 19.2 | 21.1 | 20 | 13.6 | 15.3 | 25 | 25 | 50 | 50 | 25 (≈ 88.8 µM) | 200 | 100 | >200 | 200 | 200 | 100 | – | >2 | >2 | Ratio (Bacillus spizizenii [23]): >2; Ratio (Staphylococcus aureus [21]): >2; Ratio (Proteus vulgaris [22]): >2; Ratio (Aspergillus niger [24]): >2
12 | O=C(O)c1cn(C2CC2)c2cc(N3CCNCC3)c(F)cc2c1=O [CIPROFLOXACIN] | 25.5 | 27 | 29.8 | 23.2 | – | – | 6.25 | 6.25 | – | – | – | – | – | – | – | – | – | 6.25 (≈ 18.9 µM) | – | – | –
13 | CC(=O)N1CCN(c2ccc(OCC3COC(Cn4ccnc4)(c4ccc(Cl)cc4Cl)O3)cc2)CC1 (stereo not given) [KETOCONAZOLE] | – | – | – | – | 25.4 | 28.4 | – | – | – | 6.25 | 12.5 (≈ 23.5 µM) | – | – | – | – | – | – | – | – | – | –
